Source: ChEMBL document CHEMBL4699663, “Design, synthesis, and biological activity of novel semicarbazones as potent Ryanodine receptor1 inhibitors of Alzheimer's disease” (Bioorg Med Chem, 2021)
Converted amounts (≈) assume the structure as drawn. The source made the active and inactive calls. No cut-off for these calls is given here.

Experiments:
Homo sapiens [1] = organism: Homo sapiens; assay: Inhibition of RYR-1 R614C mutant (unknown origin) expressed in cells assessed as inhibition of store overload-induced Ca2+ release at 0.1 uM after 3 mins by fura-2AM dye based microscopic analysis relative to control; format: cell-based
Homo sapiens [2] = organism: Homo sapiens; assay: Inhibition of RYR-1 R614C mutant (unknown origin) expressed in cells assessed as inhibition of store overload-induced Ca2+ release at 3 uM after 3 mins by fura-2AM dye based microscopic analysis relative to control; format: cell-based
Homo sapiens [3] = organism: Homo sapiens; assay: Inhibition of RYR-1 R614C mutant (unknown origin) expressed in cells assessed as inhibition of store overload-induced Ca2+ release at 10 uM after 3 mins by fura-2AM dye based microscopic analysis relative to control; format: cell-based
Homo sapiens [4] = organism: Homo sapiens; assay: Inhibition of RYR-1 R614C mutant (unknown origin) expressed in cells assessed as inhibition of store overload-induced Ca2+ release after 3 mins by microscopic analysis; format: cell-based; conditions: dose microM 0.1-10, time 3.0 min
[5] = Kinetic aqueous solubility of the compound in PBS at pH 7.4 by turbidimetric analysis; format: physicochemical; conditions: read-out: Kinetic_solubility
Procedure, shortened: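 Turbidimetric kinetic solubility: DMSO stocks were diluted 100-fold into PBS pH 7.4, giving eight final concentrations (1.6–200 mM as printed). After 2 h incubation, absorbance was read at 540 nm. Wells above blank mean + 3 SD counted as turbid, and the highest clear concentration was taken as the solubility.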

[6] = molecular target: Acetylcholinesterase (Electrophorus electricus) (UniProt O42275); assay: Inhibition of electric eel AChE at 5 uM using acetylthiocholine iodide as substrate preincubated with enzyme for 30 mins followed by substrate addition and measured for 10 mins by Ellman's method relative to control; conditions: time 40.0 min
Sequence of Acetylcholinesterase (Electrophorus electricus) (O42275 24-633 limits assumed): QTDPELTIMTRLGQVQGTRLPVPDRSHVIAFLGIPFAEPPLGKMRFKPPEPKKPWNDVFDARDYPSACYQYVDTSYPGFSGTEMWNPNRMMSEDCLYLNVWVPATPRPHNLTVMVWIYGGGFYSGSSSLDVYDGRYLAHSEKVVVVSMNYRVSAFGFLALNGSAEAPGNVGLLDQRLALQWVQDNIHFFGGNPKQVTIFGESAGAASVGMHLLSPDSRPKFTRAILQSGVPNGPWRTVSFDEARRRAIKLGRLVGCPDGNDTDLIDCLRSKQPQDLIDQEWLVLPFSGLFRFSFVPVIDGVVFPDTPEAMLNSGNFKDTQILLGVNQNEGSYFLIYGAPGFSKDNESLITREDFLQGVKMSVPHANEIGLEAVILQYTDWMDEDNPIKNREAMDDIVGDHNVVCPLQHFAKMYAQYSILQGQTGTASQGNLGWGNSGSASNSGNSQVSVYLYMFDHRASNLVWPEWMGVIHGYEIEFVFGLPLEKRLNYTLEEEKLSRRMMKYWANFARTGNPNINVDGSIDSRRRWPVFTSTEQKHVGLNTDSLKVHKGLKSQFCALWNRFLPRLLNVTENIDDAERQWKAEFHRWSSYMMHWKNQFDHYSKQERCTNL
Procedure, shortened: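 Electrophorus electricus AChE at 0.25 U/mL, with 60 µM DTNB in 0.05 M phosphate buffer pH 8, was incubated 30 min with the DMSO-dissolved inhibitor. The reaction was then started with 1.5 mM acetylthiocholine iodide and read at 412 nm for 10 min. Percent inhibition was taken from reaction rates versus control, from three experiments run in triplicate.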

[7] = Toxicity in SPF grade FAD mouse assessed as effect on body weight at 3.2 mg/kg, ip administered for 30 consecutive days; format: organism-based; conditions: in vivo, 720 h, time 30 day
Procedure, shortened: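 Mixed-sex FAD mice, 5 months old, were given 3.2 mg/kg/day intraperitoneally in DMSO (1.12 mg/ml) for 30 consecutive days; controls received the same volume of DMSO. Body weight was measured daily during dosing and reported as mean ± SD (n = 7).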

Mus musculus [8] = assay: Cognitive enhancing effect in SPF grade FAD mouse assessed as reduction in mean escape latency time at 3.2 mg/kg, ip measured on day 2 by Morris water maze test (reference value: 36.72 sec); format: functional; conditions: time 2 day
Procedure, shortened: (§1)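 Mixed-sex FAD mice, 5 months old at dosing, given 3.2 mg/kg intraperitoneally in DMSO (1.12 mg/ml) daily for 30 days; controls got the same volume of DMSO. Morris water maze training started after dosing. Mice entered the water facing the wall from four entry points in turn, and time to find and climb the platform was recorded. Data are mean ± SD, analysed by ANOVA.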

Mus musculus [9] = assay: Cognitive enhancing effect in SPF grade FAD mouse assessed as reduction in mean escape latency time at 3.2 mg/kg, ip measured on day 3 by Morris water maze test (reference value: 35.59 sec); format: functional; conditions: time 3 day; procedure, shortened: as §1
Mus musculus [10] = assay: Cognitive enhancing effect in SPF grade FAD mouse assessed as reduction in mean escape latency time at 3.2 mg/kg, ip measured on day 4 by Morris water maze test (reference value: 31.99 sec); format: functional; conditions: time 4 day; procedure, shortened: as §1
Mus musculus [11] = assay: Improvement in learning and spatial memory in SPF grade FAD mouse assessed as swimming time on target zone at 3.2 mg/kg, ip measured 24 hrs post trial training by probe test (reference value: 23.1 +/- 1.1 %); format: functional
Homo sapiens [12] = organism: Homo sapiens; assay: Inhibition of RYR-1 R614C mutant (unknown origin) expressed in cells assessed as inhibition of store overload-induced Ca2+ release at 0.1 uM after 3 mins by fura-2AM dye based microscopic analysis; format: cell-based
Homo sapiens [13] = organism: Homo sapiens; assay: Inhibition of RYR-1 R614C mutant (unknown origin) expressed in cells assessed as inhibition of store overload-induced Ca2+ release at 3 uM after 3 mins by fura-2AM dye based microscopic analysis; format: cell-based
Homo sapiens [14] = organism: Homo sapiens; assay: Inhibition of RYR-1 R614C mutant (unknown origin) expressed in cells assessed as inhibition of store overload-induced Ca2+ release at 10 uM after 3 mins by fura-2AM dye based microscopic analysis; format: cell-based

SMILES	inhibition (Homo sapiens [1])	inhibition (Homo sapiens [2])	inhibition (Homo sapiens [3])	inhibition (Homo sapiens [4])	further results
O=C(N/N=C/c1ccc(-c2ccc([N+](=O)[O-])cc2)o1)Nc1cccc(Br)c1	26.7%	67.1%	67.1%	Dose-dependent effect	
O=C(N/N=C/c1ccc(-c2ccc([N+](=O)[O-])cc2)o1)Nc1ccccc1OC(F)(F)F		20.4%	57.1%	Dose-dependent effect	
O=C(N/N=C/c1ccc(-c2ccc([N+](=O)[O-])cc2)o1)Nc1ccc([N+](=O)[O-])cc1		14.1%	32%	Dose-dependent effect	
O=C1CN(/N=C/c2ccc(-c3ccc([N+](=O)[O-])cc3)o2)C(O)=N1 [DANTROLENE]					solubility kinetic [5]: 560 µM (≈ 176 µg/mL)
O=C(NCc1ccc(C(F)(F)F)cc1)N/N=C/c1ccc(-c2ccc([N+](=O)[O-])cc2)o1	19.7%	27.9%	53.1%	Dose-dependent effect	
Cc1ccc(NC(=O)N/N=C/c2ccc(-c3ccc([N+](=O)[O-])cc3)o2)cc1		10.8%	29.5%	Dose-dependent effect	
O=C(N/N=C/c1ccc(-c2ccc([N+](=O)[O-])cc2)o1)Nc1ccccc1Br	20.1%	38.5%	67.1%	Dose-dependent effect	
CN(/N=C/c1ccc(-c2ccc([N+](=O)[O-])cc2)o1)C(=O)n1ccnc1	23%	53.5%	74.9%	Dose-dependent effect	
O=C(NCc1ccc(Cl)cc1Cl)N/N=C/c1ccc(-c2ccc([N+](=O)[O-])cc2)o1			16.2%	Dose-dependent effect	inhibition [6]: 8.9%
O=C(N/N=C/c1ccc(-c2ccc([N+](=O)[O-])cc2)o1)n1ccnc1	26.1%	48.4%	68.2%	Dose-dependent effect	
COc1ccccc1NC(=O)N/N=C/c1ccc(-c2ccc([N+](=O)[O-])cc2)o1			30.6%	Dose-dependent effect	
O=C(N/N=C/c1ccc(-c2ccc([N+](=O)[O-])cc2)o1)c1cnc[nH]1	31.5%	77.2%	93.7%	Dose-dependent effect	solubility kinetic [5]: 580 µM (≈ 189 µg/mL); inhibition [6]: 24.8%; Activity [7]: Non-Toxic; Time (Mus musculus [8]): 29.89 s; Time (Mus musculus [9]): 25.12 s; Time (Mus musculus [10]): 16.23 s; Activity (Mus musculus [11]): 35.7%
O=C(NCc1cccc(F)c1)N/N=C/c1ccc(-c2ccc([N+](=O)[O-])cc2)o1		25.8%	72.1%	Dose-dependent effect	inhibition [6]: 33.6%
O=C(NCc1ccc(F)cc1)N/N=C/c1ccc(-c2ccc([N+](=O)[O-])cc2)o1	23.6%	35.1%	76.1%	Dose-dependent effect	
O=C(NCc1ccccc1)N/N=C/c1ccc(-c2ccc([N+](=O)[O-])cc2)o1		23.1%	48.6%	Dose-dependent effect	
O=C(N/N=C/c1ccc(-c2ccc([N+](=O)[O-])cc2)o1)Nc1ccccc1Cl		25.1%	50.1%	Dose-dependent effect	
O=C(N/N=C/c1ccc(-c2ccc([N+](=O)[O-])cc2)o1)Nc1ccccc1	15.9%	35.8%	93.9%	Dose-dependent effect	solubility kinetic [5]: 60 µM (≈ 21 µg/mL); inhibition [6]: 19.3%
O=C(N/N=C/c1ccc(-c2ccc([N+](=O)[O-])cc2)o1)Nc1ccccc1C(F)(F)F	12.6%	30.1%	55.5%	Dose-dependent effect	
CN(/N=C/c1ccc(-c2ccc([N+](=O)[O-])cc2)o1)C(=O)c1cncn1C	24.5%	70.5%	82.5%	Dose-dependent effect	solubility kinetic [5]: 480 µM (≈ 170 µg/mL); inhibition [6]: 14.3%
Cc1ccc(CNC(=O)N/N=C/c2ccc(-c3ccc([N+](=O)[O-])cc3)o2)cc1			35.4%	Dose-dependent effect	
O=C(NCc1ccc(Cl)c(Cl)c1)N/N=C/c1ccc(-c2ccc([N+](=O)[O-])cc2)o1		25.3%	37.2%	Dose-dependent effect	
Cc1ccccc1NC(=O)N/N=C/c1ccc(-c2ccc([N+](=O)[O-])cc2)o1					inhibition (Homo sapiens [12]): inactive; inhibition (Homo sapiens [13]): inactive; inhibition (Homo sapiens [14]): inactive; inhibition [6]: 18.2%
O=C(NCc1ccccc1F)N/N=C/c1ccc(-c2ccc([N+](=O)[O-])cc2)o1		26.1%	44.6%	Dose-dependent effect	
O=C(NCc1cccc(Cl)c1Cl)N/N=C/c1ccc(-c2ccc([N+](=O)[O-])cc2)o1			30.6%	Dose-dependent effect	
O=C1CN(/N=C/c2ccc(-c3ccc([N+](=O)[O-])cc3)o2)C(=O)N1	30.8%	73.1%	94.2%	Dose-dependent effect	inhibition [6]: 0.1%
O=C(N/N=C/c1ccc(-c2ccc([N+](=O)[O-])cc2)o1)Nc1ccc(Br)cc1	13.2%	31.3%	52.9%	Dose-dependent effect	
Cc1cccc(NC(=O)N/N=C/c2ccc(-c3ccc([N+](=O)[O-])cc3)o2)c1	10.7%	15.2%	34.6%	Dose-dependent effect	
O=C(NCc1ccc(Cl)cc1)N/N=C/c1ccc(-c2ccc([N+](=O)[O-])cc2)o1	27.1%	48.6%	70.4%	Dose-dependent effect	
